pIC50: −log10 of the molar value.
Assays:
[1] = target: T1, Polyunsaturated fatty acid 5-lipoxygenase (Homo sapiens, UniProt P09917); test: Inhibition of 5-lipoxygenase in human polymorphonuclear leukocytes assessed as inhibition of LTB4 production preincubated for 15 mins measured after 10 mins by HPLC method; assay type: cell-based; conditions: pooled result: one value given for 2 cell lines, strains, targets or settings
T1 sequence (P09917 whole entry): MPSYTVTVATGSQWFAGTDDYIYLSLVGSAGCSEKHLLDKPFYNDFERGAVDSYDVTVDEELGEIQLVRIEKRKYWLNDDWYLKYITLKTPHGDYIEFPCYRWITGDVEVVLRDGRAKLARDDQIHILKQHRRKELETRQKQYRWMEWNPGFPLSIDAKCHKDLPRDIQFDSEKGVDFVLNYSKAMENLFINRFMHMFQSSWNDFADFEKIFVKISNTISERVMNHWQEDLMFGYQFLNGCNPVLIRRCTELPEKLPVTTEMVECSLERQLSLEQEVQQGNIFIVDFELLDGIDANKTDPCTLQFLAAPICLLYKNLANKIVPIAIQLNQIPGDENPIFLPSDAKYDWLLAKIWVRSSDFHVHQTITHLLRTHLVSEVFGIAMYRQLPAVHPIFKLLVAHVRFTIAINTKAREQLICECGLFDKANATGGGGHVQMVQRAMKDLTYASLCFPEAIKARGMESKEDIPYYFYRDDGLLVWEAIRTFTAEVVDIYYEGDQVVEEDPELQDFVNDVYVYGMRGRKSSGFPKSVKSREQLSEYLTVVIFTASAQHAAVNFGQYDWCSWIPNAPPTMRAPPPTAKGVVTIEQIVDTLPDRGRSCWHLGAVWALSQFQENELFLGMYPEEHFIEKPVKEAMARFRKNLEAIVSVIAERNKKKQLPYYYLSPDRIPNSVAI
Method in brief: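 Isolated intact human polymorphonuclear leukocytes were preincubated with compound, then stimulated with 2.5 μM ionophore A23187 plus exogenous arachidonic acid (20 μM) to bypass cPLA₂ substrate supply. Three increasing concentrations were tested in three to five independent experiments and normalized to DMSO control. IC₅₀ was read by linear interpolation around 50% activity, reported as mean with SEM.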

[2] = target: T1, Polyunsaturated fatty acid 5-lipoxygenase; test: Inhibition of 5-lipoxygenase in S100 supernatant assessed as inhibition of LTB4 production preincubated for 15 mins measured after 10 mins by HPLC method
Method in brief: (§1)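 Cell-free assay using the 100000g supernatant (S100) of human PMNL homogenates. Samples were preincubated with compound, then 5-LO product formation was started with 1 mM CaCl₂ plus 20 μM arachidonic acid. Three increasing concentrations were tested in three to five independent experiments and normalized to DMSO control. IC₅₀ was estimated by linear interpolation around 50% activity.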

[3] = target: T1, Polyunsaturated fatty acid 5-lipoxygenase; test: Inhibition of 5-lipoxygenase in S100 supernatant assessed as inhibition of (5(S)-hydroperoxy-6-trans-8,11,14-cis-eicosatetraenoic acid production preincubated for 15 mins measured after 10 mins by HPLC method; method in brief: as §1
[4] = target: T2, Polyunsaturated fatty acid 5-lipoxygenase (Homo sapiens) (UniProt P09917); test: Inhibition of 5-lipoxygenase in S100 supernatant assessed as residual activity at 30 uM relative to control
T2 sequence (whole entry): T1 sequence (P09917 whole entry)
Method in brief: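 PMNL homogenate 100000g supernatant (S100) was preincubated with compound, then stimulated with 1 mM CaCl₂ and 20 μM arachidonic acid. 5-LO product formation was expressed relative to DMSO control.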

[5] = target: T2, Polyunsaturated fatty acid 5-lipoxygenase (Homo sapiens); test: Inhibition of 5-lipoxygenase in human polymorphonuclear leukocytes assessed as residual activity at 30 uM relative to control; assay type: cell-based
Method in brief: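 Intact isolated human PMNL were preincubated with compound, then 5-LO product formation was elicited with 2.5 μM A23187 and 20 μM exogenous arachidonic acid. Activity was expressed relative to DMSO control.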

[6] = target: T1, Polyunsaturated fatty acid 5-lipoxygenase; test: Inhibition of 5-lipoxygenase

COc1ccc(/C=C2\SC(c3ccc(C(C)=O)cc3)=NC2=O)cc1
pIC50 [1]: 6.26
pIC50 [2]: 6.96
pIC50 [3]: 6.96

COc1ccc(/C=C2\SC(c3ccc(C)cc3)=NC2=O)cc1
pIC50 [1]: 6.18
pIC50 [2]: 6.52
pIC50 [3]: 6.52

COc1ccc(/C=C2\SC(c3ccc(C)cc3)=NC2=O)c(OC)c1
pIC50 [1]: 5.69
pIC50 [2]: 6.01
pIC50 [3]: 6.01

COc1ccc(/C=C2\SC(N3CCCC3)=NC2=O)cc1
pIC50 [1]: < 4.52
pIC50 [2]: < 4.52
Activity [4]: > 60%
pIC50 [3]: < 4.52
Activity [5]: > 60%

COc1ccc(/C=C2\SC(c3ccccc3)=NC2=O)cc1
pIC50 [1]: 6.28
pIC50 [2]: 6.82
pIC50 [3]: 6.82

COC(=O)COc1ccc(/C=C2\SC(c3ccc(C)cc3)=NC2=O)cc1
pIC50 [1]: 5.68
pIC50 [2]: 6.72
pIC50 [3]: 6.72

COc1ccc(/C=C2\SC(c3ccc(O)cc3)=NC2=O)cc1
pIC50 [1]: 5.77
pIC50 [2]: 6.19
pIC50 [3]: 6.19

COc1cccc(/C=C2\SC(c3ccc(C)cc3)=NC2=O)c1O
pIC50 [1]: 6.10
pIC50 [2]: 5.89
pIC50 [3]: 5.89

CCCOc1ccc(/C=C2\SC(N3CCCCCC3)=NC2=O)cc1
pIC50 [1]: 4.92
pIC50 [2]: 4.85
pIC50 [3]: 4.85

CCOc1cc(/C=C2\SC(c3ccc(C)cc3)=NC2=O)cc(Cl)c1O
pIC50 [1]: 5.54
pIC50 [2]: 5.90
pIC50 [3]: 5.90

COC(=O)COc1ccc(C2=NC(=O)/C(=C/c3ccc(OC)cc3)S2)cc1
pIC50 [1]: 6.07
pIC50 [2]: 6.24
pIC50 [3]: 6.24

COc1ccc(/C=C2\SC(c3ccc(C)cc3)=NC2=O)c(OC)c1OC
pIC50 [1]: 5.61
pIC50 [2]: 6.40
pIC50 [3]: 6.40

CN(C)c1ccc(/C=C2\SC(N3CCCCC3)=NC2=O)cc1
pIC50 [1]: 4.70
pIC50 [2]: < 4.52
Activity [4]: > 60%
pIC50 [3]: < 4.52
Activity [5]: > 60%

C/C(=C1/SC(O)=NC1=O)c1cc(-c2ccccc2)c(O)c(-c2ccccc2)c1
pIC50 [6]: < 5.00

COc1ccc(/C=C2\SC(c3cccc(C(C)=O)c3)=NC2=O)cc1
pIC50 [1]: 6.42
pIC50 [2]: 6.89
pIC50 [3]: 6.89

O=C1N=C(Nc2ccccc2)S/C1=C\c1ccccc1
pIC50 [1]: < 4.52
pIC50 [2]: < 4.52
Activity [4]: > 60%
pIC50 [3]: < 4.52
Activity [5]: > 60%

COc1ccc(/C=C2\SC(c3ccc(OC)cc3)=NC2=O)cc1
pIC50 [1]: 6.49
pIC50 [2]: 5.40
pIC50 [3]: 5.40

COc1ccc(/C=C2\SC(c3ccc(N)cc3)=NC2=O)cc1
pIC50 [1]: 5.71
pIC50 [2]: 6.20
pIC50 [3]: 6.20

COc1ccc(/C=C2\SC(c3ccc(Cl)cc3)=NC2=O)cc1
pIC50 [1]: 6.55
pIC50 [2]: 7.05
pIC50 [3]: 7.05

O=C1N=C(c2ccc(Cl)cc2)S/C1=C\c1ccc(O)cc1
pIC50 [1]: 6.40
pIC50 [2]: 6.96
pIC50 [3]: 6.96

O=C1N=C(c2ccccc2)S/C1=C\c1c2ccccc2cc2ccccc12
pIC50 [1]: 5.37
pIC50 [2]: 6.52
pIC50 [3]: 6.52

Cc1ccc(C2=NC(=O)/C(=C/c3cccc(Cl)c3)S2)cc1
pIC50 [1]: 6.24
pIC50 [2]: 6.52
pIC50 [3]: 6.52

Cc1ccc(C2=NC(=O)/C(=C/c3ccccc3)S2)cc1
pIC50 [1]: 6.14
pIC50 [2]: 6.46
pIC50 [3]: 6.46

O=C1/C(=C/C=C/c2ccco2)S/C(=N\c2ccccc2)N1c1ccccc1
pIC50 [1]: 4.52
pIC50 [2]: < 4.52
Activity [4]: > 60%
pIC50 [3]: < 4.52
Activity [5]: > 60%

COc1cc(/C=C2\SC(c3ccccc3)=NC2=O)cc([N+](=O)[O-])c1O
pIC50 [1]: 5.36
pIC50 [2]: 5.52
pIC50 [3]: 5.52

COc1ccc(OC)c(/C=C2\SC(c3ccc(C)cc3)=NC2=O)c1
pIC50 [1]: 6.46
pIC50 [2]: 6.89
pIC50 [3]: 6.89

Cc1ccc(C2=NC(=O)/C(=C/C=C/c3ccccc3)S2)cc1
pIC50 [1]: 6.40
pIC50 [2]: 6.64
pIC50 [3]: 6.64

COc1cc(/C=C2\SC(c3ccc(C)cc3)=NC2=O)cc(Cl)c1O
pIC50 [1]: < 5.00
pIC50 [2]: 5.57
pIC50 [3]: 5.57

COc1ccc(/C=C2\SC(c3cccc(F)c3)=NC2=O)cc1
pIC50 [1]: 6.62
pIC50 [2]: 6.92
pIC50 [3]: 6.92

CCOc1ccc(/C=C2\SC(c3ccccc3)=NC2=O)cc1
pIC50 [1]: 5.70
pIC50 [2]: 6.30
pIC50 [3]: 6.30

COc1cc(/C=C2\SC(c3ccccc3)=NC2=O)cc(Cl)c1O
pIC50 [1]: 5.02
pIC50 [2]: 5.52
pIC50 [3]: 5.52

COc1cc(Cl)cc(/C=C2\SC(c3ccccc3)=NC2=O)c1O
pIC50 [1]: 6.19
pIC50 [2]: 6.52
pIC50 [3]: 6.52

Cc1ccc(/C=C2\SC(Nc3ccc4ccccc4c3)=NC2=O)cc1
pIC50 [1]: < 4.52
pIC50 [2]: < 4.52
Activity [4]: > 60%
pIC50 [3]: < 4.52
Activity [5]: > 60%

COc1cccc(/C=C2\SC(c3ccccc3)=NC2=O)c1O
pIC50 [1]: 6.32
pIC50 [2]: 6.27
pIC50 [3]: 6.27

CC(C)(C)c1ccc(/C=C2\SC(c3ccccc3)=NC2=O)cc1
pIC50 [1]: 6.04
pIC50 [2]: 6.52
pIC50 [3]: 6.52

From ChEMBL document CHEMBL1765089, “A class of 5-benzylidene-2-phenylthiazolinones with high potency as direct 5-lipoxygenase inhibitors” (J Med Chem, 2011)
